Assay results reported in ChEMBL document CHEMBL4732165, “Analogues of the Herbicide, N-Hydroxy-N-isopropyloxamate, Inhibit Mycobacterium tuberculosis Ketol-Acid Reductoisomerase and Their Prodrugs Are Promising Anti-TB Drug Leads” (J Med Chem, 2021).
≈ marks a conversion by molar mass, not a printed value.

Key:
[1] = Inhibition of Mycobacterium tuberculosis KARI using 2-acetolactate as substrate preincubated for 30 mins in presence of Mg2+ and NADPH followed by substrate addition by Morrison's equation analysis
Summary of the method: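 0.27 μM MtKARI preincubated 30 min at 25 °C with inhibitor, 50 μM NADPH and 50 mM Mg²⁺ in 0.1 M Tris-HCl pH 8. Reaction started with 200 μM 2-acetolactate, and A340 decrease followed for 5 min. Compounds above 80% inhibition at 100 μM were retested at 1 nM−100 μM. Ki from Morrison equation fit.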

[2] = Inhibition of Escherichia coli KARI using acetolactate as substrate assessed as slow and tight binding by measuring initial inhibition constant in presence of NADPH by spectrophotometric analysis
[3] = Inhibition of Escherichia coli KARI using acetolactate as substrate assessed as slow and tight binding by measuring steady-state inhibition constant in presence of NADPH by spectrophotometric analysis
[4] = Inhibition of Mycobacterium tuberculosis KARI expressed in Escherichia coli BL21 using 2-acetolactate as substrate in presence of NADPH by spectrophotometric analysis
[5] = Selectivity ratio of MIC for antimycobacterial activity against Mycobacterium tuberculosis H37Ra in presence of BCAA to MIC for antimycobacterial activity against Mycobacterium tuberculosis H37Ra in absence of BCAA; assay type: functional
[6] = system: Mycobacterium tuberculosis; assay: Antimycobacterial activity against Mycobacterium tuberculosis H37Ra assessed as reduction in bacterial growth incubated for 5 days in presence of BCAA by resazurin dye based assay; assay type: functional; details: 120 h, time 5 day
Summary of the method: (§1)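 REMA as for the unsupplemented assay, but with medium supplemented with 1 mM each of leucine, isoleucine and valine. Defined minimal medium at 37 °C. Log-phase inoculum at final OD 0.001 (H37Ra) or 0.003 (H37Rv). 2-fold dilutions from 30 μM. Resazurin fluorescence (530/590 nm) read after 24 h.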

[7] = Selectivity index, ratio of MIC for antimycobacterial activity against Mycobacterium tuberculosis H37Rv in presence of BCAA to MIC for antimycobacterial activity against Mycobacterium tuberculosis H37Rv in absence of BCAA; assay type: functional
[8] = system: Mycobacterium tuberculosis; assay: Antimycobacterial activity against Mycobacterium tuberculosis H37Rv assessed as reduction in bacterial growth incubated for 5 days in presence of BCAA by resazurin dye based assay; assay type: functional; details: 120 h, time 5 day; summary of the method: as §1
[9] = system: Mycobacterium tuberculosis; assay: Antimycobacterial activity against Mycobacterium tuberculosis H37Ra assessed as reduction in bacterial growth incubated for 5 days by resazurin dye based assay; assay type: functional; details: 120 h, time 5 day
Summary of the method: (§2)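 REMA in defined minimal medium (KH2PO4, Na2HPO4, L-asparagine, ferric ammonium citrate, MgSO4, CaCl2, ZnSO4, 0.1% glycerol) at 37 °C. Compounds 2-fold serially diluted from 30 μM. Fluorescence (ex 530/em 590 nm) read 24 h after resazurin.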

[10] = system: Mycobacterium tuberculosis; assay: Antimycobacterial activity against Mycobacterium tuberculosis H37Rv assessed as reduction in bacterial growth incubated for 5 days by resazurin dye based assay; assay type: functional; details: 120 h, time 5 day; summary of the method: as §2
[11] = Inhibition of Slackia exigua KARI
[12] = Selectivity ratio of IC50 for Mycobacterium tuberculosis KARI to IC50 for Slackia exigua KARI
[13] = system: Mycobacterium tuberculosis; assay: Potency index, ratio of IC50 for IpOHA to IC50 for test compound for inhibition of Mycobacterium tuberculosis KARI using 2-acetolactate as substrate
[14] = system: SW-620; assay: Cytotoxicity against human SW-620 cells up to 50 uM incubated for 24 to 48 hrs by MTT assay; assay type: cell-based; details: time 24-48 hrs
Summary of the method: (§3)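 Cells grown to 80% confluency, RAW 264.7 and HEK293 in DMEM, SW620 in RPMI, each with 10% FBS and 1 mM nonessential amino acids. Seeded at 2×10⁵ (RAW 264.7), 5×10³ (HEK293) or 2×10³ (SW620) per well and held 24−48 h at 37 °C, 5% CO2. Twofold dilutions added at 1% DMSO final, then overnight incubation. MTT 3 h, DMSO solubilisation, A570.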

[15] = system: RAW264.7; assay: Cytotoxicity against mouse RAW264.7 cells up to 100 uM incubated for 24 to 48 hrs by MTT assay; assay type: cell-based; details: time 24-48 hrs; summary of the method: as §3
[16] = system: HEK293; assay: Cytotoxicity against human HEK293 cells up to 50 uM incubated for 24 to 48 hrs by MTT assay; assay type: cell-based; details: time 24-48 hrs; summary of the method: as §3

SMILES: CC(C)NC(=O)C(=O)O
- Ki [1]: > 20000 nM

SMILES: CCN(CC)C(=O)C(=O)O
- Ki [1]: > 20000 nM

SMILES: O=C(O)C(=O)NCc1ccccc1
- Ki [1]: > 20000 nM

SMILES: CCOC(=O)C(=O)N(O)C(C)c1ccccc1 (stereo not drawn)
- Ki [1]: 152 nM

SMILES: CC(C)N(O)C(=O)C(=O)O
- Ki [2]: 160 nM
- Ki [3]: 0.09 nM
- Ki [4]: 97.7 nM

SMILES: CC(C)CC(C)N(O)C(=O)C(=O)O (stereo not drawn)
- Ki [1]: 660 nM

SMILES: COC(=O)CC(=O)N(O)C1CCCC1
- Ki [1]: > 20000 nM

SMILES: CCCCCCCCCCCCOC(=O)C(=O)N(O)C1CCCC1
- Selectivity ratio [5]: 3
- MIC90 [6]: 14.1 µM
- Selectivity ratio [7]: 6
- MIC90 [8]: 17.2 µM
- MIC90 [9]: 4.99 µM (≈ 1.7 µg/mL)
- MIC90 [10]: 2.97 µM (≈ 1.01 µg/mL)

SMILES: CCOC(=O)C(=O)NCc1ccccc1
- Ki [1]: > 20000 nM

SMILES: O=C(O)C(=O)N(C1CCCCC1)C1CCCCC1
- Ki [1]: > 20000 nM

SMILES: O=C(O)CC(=O)N(O)C1CCCC1
- Ki [1]: > 20000 nM

SMILES: CCOC(=O)C(=O)N(C1CCCCC1)C1CCCCC1
- Ki [1]: > 20000 nM

SMILES: CCOC(=O)C(=O)N(O)C1CCNCC1
- Ki [1]: 3080 nM

SMILES: CC(c1ccccc1)N(O)C(=O)C(=O)O (stereo not drawn)
- Ki [1]: 97.7 nM
- Ki [11]: 193 nM
- Ratio IC50 [12]: 2

SMILES: CCOC(=O)C(=O)N(O)C1CCCCC1
- Ki [1]: 1020 nM

SMILES: CCCCCCOC(=O)C(=O)N(O)C1CCCC1
- MIC90 [9]: > 30 µM

SMILES: CCOC(=O)C(=O)N(O)C1CCCC1
- Ki [1]: 32.2 nM

SMILES: O=C(O)C(=O)N(O)C1CCCC1
- Ki [1]: 19.7 nM
- Ki [11]: 8.5 nM
- Ratio IC50 [13]: 5
- MIC90 [10]: 219 µM (≈ 37.9 µg/mL)

SMILES: CCCCCCCCOC(=O)C(=O)N(O)C1CCCC1
- Selectivity ratio [5]: 3
- MIC90 [6]: 24.9 µM
- Selectivity ratio [7]: 6
- MIC90 [8]: 18.9 µM
- MIC90 [9]: 6.34 µM (≈ 1.81 µg/mL)
- MIC90 [10]: 2.32 µM (≈ 0.662 µg/mL)

SMILES: O=C(O)C(=O)N(O)C1CCCCC1
- Ki [1]: 39.6 nM
- Ki [11]: 8.5 nM
- Ratio IC50 [12]: 25

SMILES: CCOC(=O)C(=O)N(O)C1CCN(C(=O)OC(C)(C)C)CC1
- Ki [1]: > 20000 nM

SMILES: CC(C)CNC(=O)C(=O)O
- Ki [1]: > 20000 nM

SMILES: CCCCCCCCCCOC(=O)C(=O)N(O)C1CCCC1
- Selectivity ratio [5]: 3
- Activity [14]: Non-Toxic
- MIC90 [6]: 15.3 µM
- Activity [15]: Non-Toxic
- Activity [16]: Non-Toxic
- Selectivity ratio [7]: 6
- MIC90 [8]: 15.2 µM
- MIC90 [9]: 3.01 µM (≈ 0.943 µg/mL)
- MIC90 [10]: 2.45 µM (≈ 0.768 µg/mL)

SMILES: CCCCCCCCCCCCCCCCCCOC(=O)C(=O)N(O)C1CCCC1
- MIC90 [9]: > 30 µM

SMILES: CCOC(=O)C(=O)N(CC)CC
- Ki [1]: > 20000 nM

SMILES: CCOC(=O)C(=O)N(O)C(C)CC(C)C (stereo not drawn)
- Ki [1]: 2660 nM
